In paper PMC5447658 (Translational Oncology, 2017):

What was measured:
HER2 (SKBR3 cells) = HER2 (SKBR3 cells) (Homo sapiens, UniProt P04626); experiment: In vitro receptor competitive binding assay; details: TP1623 0-500 nmol/L, 30 minutes at 4°C, then tracer 2 h at 4°C
Method in brief: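 SKBR3 cells at 2–4 × 10^4/well were seeded the day before. Unlabelled test compound was added at 0, 1, 5, 25, 50 and 500 nmol/L final, in triplicate, for 30 min at 4°C. 99mTc tracer (462 KBq/0.1 μg) followed for 2 h at 4°C. Cells were washed three times in ice-cold PBS, trypsin-digested and gamma-counted. Count was plotted against competitor concentration.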

HER2 = details: cited from earlier work

competitive inhibition of binding of 99mTc-TP1623 to HER2 (HER2 (SKBR3 cells)) | Sequence | affinity for HER2 (HER2)
could competitively inhibit the binding | G (D) AGG-Aba-YCFPDEEGACY-NH2 [TP1623] | –
– | YCFPDEEGACY | high affinity
